From PMC7673712 (Science Advances, 2020) come the findings set out here.

SMILES strings stand for the structures.

The subject of data set [1] is CT-26 cells. Put plainly: Cellular GSH quantitative analysis. It counts as cell-based. Particulars: 1.0 mM, 0.5 and 2 hours. In short, it runs like this: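 CT-26 cells (RPMI 1640, 10% FBS, 37°C, 5% CO2) seeded in 24-well plates at 40,000 cells/well for 18 h. Medium replaced with serum-free medium containing test compound at various concentrations. After 0.5 or 2 h the cells were lysed and intracellular GSH was measured with a GSH/GSSG assay kit.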

For data set [2], the system named is CT-26 cells and MCF-7 cells. The data set can be described thus: Cellular RNS detection, red fluorescent dye, microscopy and flow cytometry. Format: cell-based. Particulars: after 4 hours of treatment, CT-26 and MCF-7 cells. The gist of the method:
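CT-26 and MCF-7 cells (RPMI 1640, 10% FBS, 37°C, 5% CO2) grown in 24-well plates were preloaded with NO detection reagent for 2 h under normal culture conditions. The reagent was removed, and cells were exposed to test compound for 1, 2 or 4 h, with a commercial HNO donor as positive control. Cells were washed once, and red fluorescence was imaged by inverted fluorescence microscopy.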

A short description of data set [3]: HNO release half-life of IL-NONOates in PBS, UV absorbance decay at 330 nm. It counts as physicochemical. Particulars: IL-NONOate formed from the IL; 37°C, pH 7.4, 0.01 M phosphate buffer (PBS).
Data set [4] can be described thus: ITC binding of ILs to cardiolipin. Particulars: compared with [Ch][Tau] or [EMIm][APA]. In short, it runs like this: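 Isothermal titration calorimetry at 25°C. An aqueous solution of test compound in the syringe was titrated into aqueous 18:1 cardiolipin in the sample cell. One small injection was followed by 28 larger injections, each lasting 10 s, with 120 s between injections and stirring at 1001 rpm. The binding constant was obtained from analysis of the calorimetric data.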

Data set [5] can be described thus: NO absorption by ILs, gravimetric method. Format: physicochemical. Particulars: 30°C until full absorption. The gist of the method:
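The system was purged with N2 (60 ml/min, 30 min). NO at atmospheric pressure was then bubbled at about 20 ml/min through about 1 g of test compound held in a metal block at 30°C. Uptake was weighed at regular intervals on a balance (±0.0001 g) until absorption was complete, and expressed as mol NO per mol compound.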

In the case of `[Na+].[Na+].[O-][N+]([O-])=NO` [AS, Na2N2O3], the “intracellular GSH levels” value in data set [1] was “restoration of GSH”. Moreover, the “intracellular RNS level” value in data set [2] is “failed to achieve this goal”.

For `C[N+](C)(C)CCO.NCCC(=O)[O-]` [[Ch][APA]], in data set [3], the “t1/2 (HNO release half-life)” value was determined as 17.68 h. In data set [4], the “binding constant with CL, comparison” value was “significantly higher”. For the same molecule, the Absorption capacity in data set [5] is on record as 1.70 mol NO per mol of IL.

In the case of `C[N+](C)(C)CCO.NCCS(=O)(=O)[O-]` [[Ch][Tau]], the Absorption capacity in data set [5] is 1.67 mol NO per mol of IL.

For the molecule `C1CCC2=NCCCN2CC1.NCCS(=O)(=O)O` [[DBU][Tau]], the Absorption capacity in data set [5] was 2.79 mol NO per mol of IL.

As to `CCn1cc[n+](C)c1.NCS(=O)(=O)[O-]` [[EMIm][AMS]], the “t1/2 (HNO release half-life)” value in data set [3] was 5.4 h. In addition, the Absorption capacity in data set [5] is reported as 1.38 mol NO per mol of IL.

Turning to `CCn1cc[n+](C)c1.NCCC(=O)[O-]` [[EMIm][APA]], in data set [3], the “t1/2 (HNO release half-life)” value amounted to 16.6 h. Moreover, the Absorption capacity in data set [5] was 2.11 mol NO per mol of IL.

As for `CCn1cc[n+](C)c1.NCCCS(=O)(=O)[O-]` [[EMIm][APS]], the “t1/2 (HNO release half-life)” value in data set [3] was determined as 16 h. For the same molecule, the Absorption capacity in data set [5] was 2.79 mol NO per mol of IL.

For `CCn1cc[n+](C)c1.NCCS(=O)(=O)[O-]` [[EMIm][Tau]], in data set [5], the Absorption capacity is on record as 2.28 mol NO per mol of IL.

As to `C[N+](C)(CCO)CCO.NCCS(=O)(=O)[O-]` [[HEMN][Tau]], in data set [5], the Absorption capacity is recorded as 2.51 mol NO per mol of IL.

In the case of `CCCCCCCCCCCCCC[P+](CCCCCC)(CCCCCC)CCCCCC.NCCS(=O)(=O)[O-]` [[P66614][Tau]], the “t1/2 (HNO release half-life)” value in data set [3] turned out to be 5.42 h. In data set [5], the Absorption capacity is reported as 3.33 mol NO per mol of IL.
